This is one part of a sample in which hits are shown more often than they occur.
Dynein transport: inhibitors of GR-EGFP nuclear translocation, primary screen, dynein cargo transport inhibitor project, imaging, high-content, 3617.4 mouse cells; z-score, hits read low; test concentration mostly 20 µM; stimulated with dexamethasone, 1 µM; hits give low values; AID 1381, 2008; 220,000 tested, 0.47% active;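 active means plate z-score of nuclear minus cytoplasmic receptor signal below a set negative limit, without overly bright fluorescence or cell loss, cut at about -3.5 in these data, passing the limit was not always enough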;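 further: z-score of nuclear minus cytoplasmic ring GR-EGFP intensity difference per well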
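Medium: Induction medium lacking tetracycline, stripped serum | Probe or stimulus: 1.0 µM final dexamethasone stimulus | Schedule: 48 h induction, then 1 h compound, then 30 min agonist, 37 °C | Signal: Automated 10x imaging of fixed Hoechst-stained cells | Evaluation: Per-cell GR-EGFP intensity, nucleus versus surrounding cytoplasmic ring, well-averaged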
CHOP inh: inhibitors of CHOP promoter induction, primary screen, cell-based, unfolded protein response, luciferase reporter; CHO-K1 CHOP-promoter luciferase, tunicamycin-induced, 15-18 h; inhibition, % at 10 µM; 220,000 tested, 3.8% active; AID 2732, 2010;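 active means compounds that reduced the stress-induced luciferase reporter signal by more than about 70% of percent inhibition, limit read from the data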
L major viab: Leishmania major promastigote growth inhibition, primary screen; inhibition, % at 10 µM; 200,000 tested, 9% active; Leishmania major promastigotes, resazurin fluorescence viability; in the data active means inhibition above about 50%;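 further: promastigotes grown with compound for 44 hours at 28 °C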
CHOP UPR activ: activators of apoptotic CHOP UPR arm, primary screen, cell-based, CHO-CHOP luciferase reporter, luminescence, uHTS; 330,000 tested, 0.34% active; AID 449763, 2010; activation, % at 10 µM; UPR activation; percent of tunicamycin response over DMSO baseline;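 active means at 10 µM dose, activation of 40% or more, normalized to positive control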
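Test system: CHO-CHOP cells, stable luciferase reporter of PERK-eIF2a-CHOP signalling | Quantity: 500 CHO-CHOP cells per well | Buffer or medium: F12 plus 10% serum | Compound dosing: 10 µM single point, 0.5% DMSO | Schedule: 6 h compound treatment, 37 °C | Signal: Luciferase luminescence | Control set: Tunicamycin high control, DMSO low control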
T cruzi inh: inhibitors of intracellular T. cruzi growth, primary screen, luminescence, NIH3T3 host cells. 300,000 tested, 1.4% active. AID 1885, 2009. T. cruzi beta-gal in NIH3T3, 90 h. inhibition, % (concentration not given with the values);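 active means mean inhibition across valid replicates above about 55%, limit read from the data; inconclusive means mean below that limit but half or more replicates reach it; inactive means mean below it, under half of replicates reach it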;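 further: signal also drops with host cell toxicity which is not excluded here; higher percent means less beta-gal luminescence so fewer parasites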
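System – NIH/3T3 host cells with β-galactosidase reporter T. cruzi · Doses – single 50 nL compound addition per well in DMSO · Reagent – 5000 T. cruzi trypomastigotes/well · Medium – Low-serum DMEM with 2% FBS · Timing – ≥90 h infection period, 3 h prior cell attachment · Evaluation – parasite load inhibition, % · Technique – GalScreen luminescence, 60 min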
XBP1 UPR activ: activators of adaptive XBP1 UPR arm, primary screen, cell-based, CHO-XBP1 luciferase reporter, luminescence, uHTS; 330,000 tested, 0.33% active; AID 463104, 2010; IRE1-XBP1 UPR activation; percent of tunicamycin response, DMSO as zero; activation, % at 20 µM;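 active means versus positive control, 20 µM dose yields 30% or more activation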
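assay system = CHO-XBP1 luciferase reporter cells | amount = 1000 cells/well | buffer or medium = F12 plus 10% FBS | compound dosing = single point, 20 µM final compound, 1% DMSO | incubation = 16-18 h cell attachment at 37 °C, then 6 h compound exposure | detection = Steady-Glo luminescence read | controls = tunicamycin 10 µg/mL and vehicle-only wells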
Numbers stand for hits.

For COc1ccc2c3c(cccc13)OC2=O the results were CHOP UPR activ inactive, T cruzi inh inactive and XBP1 UPR activ inactive.
Screening O=S(=O)(c1ccc2c(c1)OCCO2)N1CCC(n2cnc3cc(F)ccc32)CC1 returned Dynein transport inactive, CHOP inh inactive, L major viab 69, CHOP UPR activ inactive, T cruzi inh inactive and XBP1 UPR activ inactive.
For CC(=O)Nc1nnc(-c2ccc3c(c2)CCCC3)o1 the results were Dynein transport inactive, CHOP inh inactive, L major viab inactive, CHOP UPR activ inactive, T cruzi inh inactive and XBP1 UPR activ inactive.
Screening CCOC(=O)N1CCN(CC(=O)Nc2nnc(C(F)(F)F)s2)CC1 returned CHOP UPR activ inactive, T cruzi inh inactive and XBP1 UPR activ inactive.
OC(CNC1CCCc2ccccc21)COc1c(Cl)cccc1Cl (configuration not stated) was read as Dynein transport inactive, CHOP inh inactive, L major viab 93, CHOP UPR activ inactive, T cruzi inh inactive and XBP1 UPR activ inactive.
`CCN(Cc1ccccc1)S(=O)(=O)c1ccc(C(=O)Nc2nnc(C)o2)cc1` gave CHOP UPR activ inactive, T cruzi inh inactive and XBP1 UPR activ inactive.
Screening CN(Cc1ccccc1)CC(O)COc1ccc(CNCCc2ccncc2)cc1 (configuration not stated) returned Dynein transport inactive, CHOP inh inactive, L major viab 90.0, CHOP UPR activ inactive, T cruzi inh 65.7 and XBP1 UPR activ inactive.
Screening COC(=O)C1=CN(C2CCCCC2)C=C(C(=O)OC)C1c1ccc2c(c1)OCO2 returned Dynein transport inactive, CHOP inh inactive, L major viab inactive, CHOP UPR activ inactive, T cruzi inh 62 and XBP1 UPR activ inactive.
`O=C(Nc1ccc(-c2nc3ccccc3s2)c(O)c1)C1=COCCO1` gave Dynein transport inactive, CHOP inh 71.6, L major viab inactive, CHOP UPR activ inactive, T cruzi inh inactive and XBP1 UPR activ inactive.
Screening Cc1c(Cl)cccc1NC(=O)c1nc(C)n(-c2cc(OC(C)C)c(Cl)cc2Cl)n1 returned Dynein transport inactive, CHOP inh inactive, L major viab inactive, CHOP UPR activ inactive, T cruzi inh 56 and XBP1 UPR activ inactive.
For NS(=O)(=O)c1ccc(CCNC(=O)CSc2nc3ccccc3c(=O)n2CC2CCCO2)cc1 (configuration not stated) the results were CHOP UPR activ inactive, T cruzi inh inactive and XBP1 UPR activ inactive.
CCC(=O)Nc1ccc(/C(C)=N\NC(=O)c2ccc(C)s2)cc1 was read as Dynein transport inactive, CHOP inh inactive, L major viab 96, CHOP UPR activ inactive, T cruzi inh inactive and XBP1 UPR activ inactive.
Screening CC(Oc1ccc(Cl)cc1Cl)C(=O)Nc1ccncc1 (configuration not stated) returned Dynein transport inactive, L major viab inactive, CHOP UPR activ inactive, T cruzi inh inactive and XBP1 UPR activ inactive.
Screening CCc1ccc(N(CC(=O)Nc2nc3ccc(C)cc3s2)S(=O)(=O)c2c(C)noc2C)cc1 returned Dynein transport inactive, CHOP inh 83, L major viab 52, CHOP UPR activ inactive, T cruzi inh inactive and XBP1 UPR activ inactive.
`CCC(=O)Nc1nc2ccccc2n1Cc1ccc(C)cc1` gave Dynein transport inactive, L major viab 98.7, CHOP UPR activ inactive, T cruzi inh inactive and XBP1 UPR activ inactive.
CN(C)c1ccc(/C=C(/C(=O)c2ccc(Cl)cc2Cl)n2cncn2)cc1 was read as Dynein transport inactive, CHOP inh inactive, L major viab 50.7, CHOP UPR activ inactive, T cruzi inh inactive and XBP1 UPR activ inactive.
Screening CCC(C(=O)NCCc1c[nH]c2cc(OC)ccc12)c1ccccc1 (configuration not stated) returned CHOP UPR activ inactive, T cruzi inh inactive and XBP1 UPR activ inactive.
COC(=O)c1ccc(OCC(O)CNCC(c2ccc(OC)cc2)N(C)C)c(OC)c1 (configuration not stated) was read as CHOP UPR activ inactive, T cruzi inh inactive and XBP1 UPR activ inactive.
Screening CCOc1cc(C(N)=O)cc(Cl)c1OCc1ccccc1 returned Dynein transport inactive, CHOP inh inactive, L major viab inactive, CHOP UPR activ inactive, T cruzi inh inactive and XBP1 UPR activ inactive.
`CCCCn1cnc2cc(C)c(C)cc21` gave Dynein transport inactive, CHOP inh inactive, L major viab inactive, CHOP UPR activ inactive, T cruzi inh inactive and XBP1 UPR activ inactive.
`Cc1ccc(CCC(=O)NCc2ccccc2)o1` gave CHOP UPR activ inactive, T cruzi inh inactive and XBP1 UPR activ inactive.
`O=c1c2c(-c3cccs3)csc2ncn1/N=C/c1ccc(OC(F)F)cc1` gave Dynein transport inactive, CHOP inh 77.4, L major viab inactive, CHOP UPR activ inactive, T cruzi inh inactive and XBP1 UPR activ inactive.
Screening CCC(C)(C)n1nnnc1C(c1cc2ccc(C)cc2[nH]c1=O)N(Cc1cccnc1)Cc1ccco1 (configuration not stated) returned Dynein transport inactive, CHOP inh inactive, L major viab 82.8, CHOP UPR activ inactive, T cruzi inh inactive and XBP1 UPR activ inactive.
Screening CCC(C)(C)n1nnnc1C(c1cccs1)N1CCCCC1 (configuration not stated) returned Dynein transport inactive, CHOP inh inactive, L major viab inactive, CHOP UPR activ inactive, T cruzi inh inactive and XBP1 UPR activ inactive.
CC1CCCC(C)N1CC(C)(C)NS(=O)(=O)c1ccc(Cl)cc1 (configuration not stated) was read as Dynein transport inactive, CHOP inh inactive, L major viab 88.2, CHOP UPR activ inactive, T cruzi inh inactive and XBP1 UPR activ inactive.
`O=C1Nc2ccccc2C(=O)C1(Cl)Cc1ccccc1` (configuration not stated) gave Dynein transport inactive, CHOP inh 76.8, L major viab inactive, CHOP UPR activ inactive, T cruzi inh inactive and XBP1 UPR activ inactive.
O=C(Cc1ccc(-n2c(=O)c3ccccc3n(Cc3ccc(F)cc3)c2=O)cc1)NCC1CCCO1 (configuration not stated) was read as Dynein transport inactive, CHOP inh inactive, L major viab inactive, CHOP UPR activ inactive, T cruzi inh inactive and XBP1 UPR activ inactive.
Screening CCOC(=O)C1=C(C)N=c2s/c(=C/c3ccc(OCC(=O)O)c(OC)c3)c(=O)n2C1c1ccc(Cl)cc1 (configuration not stated) returned CHOP UPR activ inactive, T cruzi inh inactive and XBP1 UPR activ inactive.
For CCN1C(=O)C2CCCCN2c2ccc(C(=O)NCCOC)cc21 (configuration not stated) the results were CHOP UPR activ inactive, T cruzi inh inactive and XBP1 UPR activ inactive.
CN(CCOc1ccc(Br)cc1)CC(O)c1ccccc1 (configuration not stated) was read as CHOP UPR activ inactive, T cruzi inh 70 and XBP1 UPR activ inactive.
